Assays:
[1] = biological target: T1, Muscarinic acetylcholine receptor M2 (Homo sapiens, UniProt P08172); assay: Inhibition of binding of [3H]quinuclidinyl benzilate to muscarinic receptors in membranes of CHO cells transfected with Muscarinic acetylcholine receptor M2; type: cell membranes
T1 sequence (P08172 whole entry): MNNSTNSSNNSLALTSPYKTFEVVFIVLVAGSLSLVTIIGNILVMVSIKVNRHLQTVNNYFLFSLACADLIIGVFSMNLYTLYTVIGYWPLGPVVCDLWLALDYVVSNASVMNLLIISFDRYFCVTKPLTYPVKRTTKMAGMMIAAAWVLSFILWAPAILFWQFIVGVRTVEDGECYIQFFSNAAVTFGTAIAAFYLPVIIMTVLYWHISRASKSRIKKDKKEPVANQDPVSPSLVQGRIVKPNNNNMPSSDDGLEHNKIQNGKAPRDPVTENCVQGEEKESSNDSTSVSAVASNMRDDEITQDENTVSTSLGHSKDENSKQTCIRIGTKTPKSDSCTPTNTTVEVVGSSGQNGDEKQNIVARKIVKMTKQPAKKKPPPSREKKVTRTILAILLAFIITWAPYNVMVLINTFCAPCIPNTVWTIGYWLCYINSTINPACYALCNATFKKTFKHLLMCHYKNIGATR

[2] = biological target: T2, Muscarinic acetylcholine receptor M1 (Rattus norvegicus, UniProt P08482); assay: Inhibition of binding of [3H]oxotremorine M to Muscarinic acetylcholine receptor M1 in rat cerebral cortical membranes; type: cell membranes, Membrane
T2 sequence (P08482 whole entry): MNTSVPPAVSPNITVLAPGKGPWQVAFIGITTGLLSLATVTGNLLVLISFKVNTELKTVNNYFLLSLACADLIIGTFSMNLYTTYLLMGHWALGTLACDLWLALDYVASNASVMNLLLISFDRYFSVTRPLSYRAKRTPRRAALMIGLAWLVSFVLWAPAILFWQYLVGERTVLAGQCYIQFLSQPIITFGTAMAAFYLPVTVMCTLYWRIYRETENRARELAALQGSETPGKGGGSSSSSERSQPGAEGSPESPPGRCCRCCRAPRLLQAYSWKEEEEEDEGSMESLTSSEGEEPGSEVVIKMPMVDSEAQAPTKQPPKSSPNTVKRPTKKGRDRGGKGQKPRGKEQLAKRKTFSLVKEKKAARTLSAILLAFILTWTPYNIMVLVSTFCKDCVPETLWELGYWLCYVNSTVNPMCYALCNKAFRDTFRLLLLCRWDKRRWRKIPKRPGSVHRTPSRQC
In short: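 Agonist radioligand assay: rat cortical membranes with 2 nM [3H]oxotremorine M in 25 mM sodium phosphate pH 7.4 with 5 mM MgCl2, 2 h at 25 °C, in triplicate. Nonspecific binding used 5 µM atropine. Filtration followed by scintillation counting.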

[3] = biological target: T2, Muscarinic acetylcholine receptor M1; assay: Affinity versus [3H]oxotremorine M (agonist) binding to Muscarinic acetylcholine receptor M1 in Rat Cerebral Cortical Membranes, (Kd=[…])
[4] = biological target: T3, Muscarinic acetylcholine receptor M3 (Homo sapiens, UniProt P20309); assay: Inhibition of binding of [3H]quinuclidinyl benzilate to muscarinic receptors in membranes of CHO cells transfected with Muscarinic acetylcholine receptor M3; type: cell membranes
Target sequence in this assay (P20309 whole entry): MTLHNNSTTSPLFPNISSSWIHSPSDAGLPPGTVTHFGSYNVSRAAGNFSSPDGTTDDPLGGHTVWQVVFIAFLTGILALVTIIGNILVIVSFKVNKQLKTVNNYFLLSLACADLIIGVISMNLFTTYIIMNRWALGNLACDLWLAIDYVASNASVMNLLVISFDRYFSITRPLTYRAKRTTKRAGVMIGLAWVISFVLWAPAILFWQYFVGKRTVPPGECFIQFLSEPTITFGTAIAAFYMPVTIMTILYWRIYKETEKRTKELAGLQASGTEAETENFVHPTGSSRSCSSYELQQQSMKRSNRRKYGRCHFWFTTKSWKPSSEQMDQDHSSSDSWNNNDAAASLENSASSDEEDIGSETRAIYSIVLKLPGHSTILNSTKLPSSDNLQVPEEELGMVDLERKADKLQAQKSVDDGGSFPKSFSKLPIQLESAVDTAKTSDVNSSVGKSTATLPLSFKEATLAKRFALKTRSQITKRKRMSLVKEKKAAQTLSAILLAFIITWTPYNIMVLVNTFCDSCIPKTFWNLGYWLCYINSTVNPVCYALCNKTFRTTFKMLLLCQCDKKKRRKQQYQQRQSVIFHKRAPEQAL

[5] = biological target: T1, Muscarinic acetylcholine receptor M2; assay: Inhibitory activity against [3H]quinuclidinyl Benzilate binding to Muscarinic acetylcholine receptor M2 in the presence of GTP
In short: (§1)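 Membranes from CHO cells expressing human M2 receptor. Competition against 0.1 nM [3H]quinuclidinyl benzilate in 25 mM sodium phosphate pH 7.4, 5 mM MgCl2, without or with 10 μM GTP; 30 min at 37 °C, triplicate. Nonspecific binding with 1 μM atropine. Filtration, scintillation counting.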

[6] = biological target: T2, Muscarinic acetylcholine receptor M1
[7] = biological target: T1, Muscarinic acetylcholine receptor M2; assay: Inhibitory activity against [3H]quinuclidinyl Benzilate binding to Muscarinic acetylcholine receptor M2 in the absence of GTP; in short: as §1
[8] = biological target: Muscarinic acetylcholine receptor M2 (Homo sapiens) (UniProt P08172); assay: Inhibition of binding of 0.1 nM [3H]quinuclidinyl benzilate to Muscarinic acetylcholine receptor M2 in membranes of transfected CHO cells in the absence of GTP
[9] = biological target: Muscarinic acetylcholine receptor M4 (Homo sapiens) (UniProt P08173); assay: Inhibition of binding of [3H]quinuclidinyl benzilate to Muscarinic acetylcholine receptor M4 in membranes of transfected CHO cells
[10] = biological target: Muscarinic acetylcholine receptor M2 (Homo sapiens) (UniProt P08172); assay: Inhibition of binding of [3H]quinuclidinyl benzilate to Muscarinic acetylcholine receptor M2 in membranes of transfected CHO cells
[11] = biological target: T3, Muscarinic acetylcholine receptor M3; assay: Inhibitory activity against stimulation of [3H]inositol monophosphate accumulation in [3H]inositol-labelled CHO transfected cells mediated by Muscarinic acetylcholine receptor M3
Target sequence in this assay (P20309 whole entry, looked up): as the sequence (P20309 whole entry) above

[12] = biological target: T2, Muscarinic acetylcholine receptor M1; assay: Inhibition of binding of [3H]quinuclidinyl benzilate to Muscarinic acetylcholine receptor M1 in rat cerebral cortical membranes; type: cell membranes, Membrane
In short: (§2)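 Rat cerebral cortex membranes were homogenised in 50 mM Tris-HCl pH 7.4 and diluted in HEPES binding buffer. They were incubated with 0.2 nM [3H]quinuclidinyl benzilate in 20 mM HEPES pH 7.4 with 10 mM MgCl2 and 100 mM NaCl for 30 min at 37 °C, in triplicate. Nonspecific binding used 1 µM atropine. Filtration was followed by scintillation counting.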

[13] = biological target: Muscarinic acetylcholine receptor M2 (Homo sapiens) (UniProt P08172); assay: Inhibition of binding of 0.1 nM [3H]quinuclidinyl benzilate to Muscarinic acetylcholine receptor M2 in membranes of transfected CHO cells in the presence of 10 uM GTP
[14] = biological target: T2, Muscarinic acetylcholine receptor M1; assay: The compound was evaluated for inhibition of binding of [3H]quinuclidinyl benzilate to Muscarinic acetylcholine receptor M1 in Rat Cerebral Cortical Membranes; in short: as §2
[15] = biological target: T2, Muscarinic acetylcholine receptor M1; assay: Inhibition of binding of [3H]quinuclidinyl benzilate to Muscarinic acetylcholine receptor M1 in rat cerebral cortical membranes at 100 uM concentration; type: cell membranes, Membrane
In short: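 Rat cortical membranes with 0.2 nM [3H]quinuclidinyl benzilate in HEPES pH 7.4 with 10 mM MgCl2 and 100 mM NaCl, 30 min at 37 °C, triplicate. Atropine 1 µM defined nonspecific binding. Percent inhibition was read at 100 µM test agent; mean ± SEM, n = 4.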

## CC(=O)OC1CC2CCCC1N2 (stereo not given)
[1]
  Ki: 2.6 nM
[2]
  Ki: 5.6 nM
[3]
  Ki: 5.6 nM
[4]
  Ki: 680 nM
[5]
  IC50: 120 nM
[6]
  Ki: 22000 nM
[7]
  IC50: 17 nM
[8]
  IC50: 17 nM
[9]
  Ki: 33 nM
[10]
  Ki: 2.6 nM
[11]
  EC50: 3.6 nM
[12]
  Ki: 21000 nM
[13]
  IC50: 120 nM
[14]
  Ki: 22000 nM
[15]
  Ki: 22000 nM

Source: ChEMBL document CHEMBL1131242, “6beta-Acetoxynortropane: a potent muscarinic agonist with apparent selectivity toward M2-receptors” (J Med Chem, 1998)
